Laboratory results reported in ChEMBL document CHEMBL1143004, “Structure-activity relationship among purpurinimides and bacteriopurpurinimides: trifluoromethyl substituent enhanced the photosensitizing efficacy” (J Med Chem, 2007).

Experiments:
[1] = Ratio of drug level in tumor to skin of C3H mouse bearing RIF tumors after 24 hrs by IRS; type: ADME; conditions: in vivo
Method in brief: (§1)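 In vivo reflectance spectroscopy in female C3H/RIF or BALB/c/colon-26 mice. Baseline spectrum recorded via fiber bundles on tumor plus overlying skin and on normal skin. Drug 2.5–5.0 µmol/kg i.v. by tail vein, then spectra recorded up to 2 days. Post- to pre-injection spectral ratio compared in tumor versus skin. n = 3.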

[2] = Photosensitizing efficacy in C3H mouse bearing RIF tumors measured as tumor free at 0.4 umol/kg and light dose 135 J/cm2 after 60 days; type: functional
Method in brief: (§2)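 Female C3H mice given s.c. RIF cells (3 × 10⁵) or female BALB/c mice given colon-26 cells (1 × 10⁶), both on right posterior shoulder. Drug in 1% Tween 80/HBSS given i.v. the day before light, hair depilated. At 24 h p.i., restrained unanaesthetized mice (10/group) got a 1 cm² argon-pumped dye laser spot, 135 J/cm² at 75 mW/cm². Tumor volume L·W²/2; cure = no palpable tumor.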

Colon 26 = assay: Photosensitizing efficacy in Balb/C mouse implanted with colon26 tumors measured as tumor free at 0.7 umol/kg and light dose 135 J/cm2 after 90 days; type: functional; method in brief: as §2
RIF = assay: Photosensitizing efficacy in RIF cells after 48 hrs by MTT assay in presence of light; type: functional, cell-based
Method in brief: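 RIF cells, 5 × 10³/well, seeded in α-MEM with 10% FCS. Next day drug added at 1.25–20 µM (formulated in 1% Tween 80/5% dextrose, diluted in medium), 24 h dark at 37 °C. Medium replaced, then 708 nm (purpurinimides) or 791 nm (bacteriopurpurinimides) at 3.2 mW/cm², 0.5–20 J/cm². After 48 h dark, MTT 4 h, DMSO, A560. Survival relative to dark and light controls; four wells per point, SD from three experiments.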

[3] = Photosensitizing efficacy in C3H mouse bearing RIF tumors measured as tumor free at 0.7 umol/kg and light dose 135 J/cm2 after 90 days; type: functional; method in brief: as §2
[4] = Ratio of drug level in tumor to skin of Balb/C mouse implanted with colon26 tumor after 24 hrs by IRS; type: ADME; conditions: in vivo; method in brief: as §1

SMILES	Ratio [1]	further results
CCCCCCCOC(C)c1c(C)c2cc3nc(c4c5[nH]c(cc6nc(cc1[nH]2)[C@@H](C)[C@@H]6CC)c(C)c5C(=O)N(Cc1cc(C(F)(F)F)cc(C(F)(F)F)c1)C4=O)[C@@H](CCC(=O)OC)[C@@H]3C (stereo partly drawn)	6.87	–
CCCCCCCCCCCCOC(C)c1c(C)c2cc3nc(c4c5[nH]c(cc6nc(cc1[nH]2)C(C)=C6CC)c(C)c5C(=O)N(Cc1cc(C(F)(F)F)cc(C(F)(F)F)c1)C4=O)[C@@H](CCC(=O)OC)[C@@H]3C (stereo partly drawn)	1.82	Activity [2]: 50%
CC[C@@H]1c2cc3[nH]c4c(c5nc(cc6[nH]c(cc(n2)[C@H]1C)c(C(C)OC)c6C)[C@@H](C)[C@@H]5CCC(=O)OC)C(=O)N(Cc1cc(C(F)(F)F)cc(C(F)(F)F)c1)C(=O)c4c3C (stereo partly drawn)	1.91	–
CCC1=C(C)c2cc3[nH]c(cc4nc(c5c6[nH]c(cc1n2)c(C)c6C(=O)N(Cc1cc(C(F)(F)F)cc(C(F)(F)F)c1)C5=O)[C@@H](CCC(=O)OC)[C@@H]4C)c(C)c3C(C)OC (stereo partly drawn)	2.48	–
CCCCOC(C)c1c(C)c2cc3nc(c4c5[nH]c(cc6nc(cc1[nH]2)C(C)=C6CC)c(C)c5C(=O)N(Cc1cc(C(F)(F)F)cc(C(F)(F)F)c1)C4=O)[C@@H](CCC(=O)OC)[C@@H]3C (stereo partly drawn)	4.76	Activity (Colon 26): 30%; Activity (RIF): Dose-dependent effect; Activity [3]: 30%; Ratio [4]: 3.38
CCCCOC(C)c1c(C)c2cc3nc(c4c5[nH]c(cc6nc(cc1[nH]2)[C@@H](C)[C@@H]6CC)c(C)c5C(=O)N(Cc1cc(C(F)(F)F)cc(C(F)(F)F)c1)C4=O)[C@@H](CCC(=O)OC)[C@@H]3C (stereo partly drawn)	5.3	–
CCCCCCCCCCCCOC(C)c1c(C)c2cc3nc(c4c5[nH]c(cc6nc(cc1[nH]2)[C@@H](C)[C@@H]6CC)c(C)c5C(=O)N(Cc1cc(C(F)(F)F)cc(C(F)(F)F)c1)C4=O)[C@@H](CCC(=O)OC)[C@@H]3C (stereo partly drawn)	8.89	Activity [2]: 60%
CCCCOC(C)c1c(C)c2cc3nc(c4c5[nH]c(cc6nc(cc1[nH]2)C(C)=C6CC)c(C)c5C(=O)N(Cc1cc(C(F)(F)F)cc(C(F)(F)F)c1)C4=O)[C@@H](CCC(=O)Nc1ccc(CC(CN(CCN(CC(=O)O)CC(=O)O)CC(=O)O)N(CC(=O)O)CC(=O)O)cc1)[C@@H]3C (stereo partly drawn)	3.68	Activity (Colon 26): 70%; Activity [3]: 70%; Ratio [4]: 5.06
CCCCCCCOC(C)c1c(C)c2cc3nc(c4c5[nH]c(cc6nc(cc1[nH]2)C(C)=C6CC)c(C)c5C(=O)N(Cc1cc(C(F)(F)F)cc(C(F)(F)F)c1)C4=O)[C@@H](CCC(=O)OC)[C@@H]3C (stereo partly drawn)	1.97	–
